The list is not random: actives were taken first. Their share in the collection is about 4.5%.
RGS4 inh: inhibitors of human RGS4. P49798. HEK293 M3R/RGS4 inducible, Fluo-4 calcium flux; hits give high values; triggered by carbachol at its EC20. B-score at 10 µM. 0.45% of 310,000 active. AID 463165;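 active = B-score, a plate-corrected calcium signal, over three deviations above library mean, with baseline fluorescence within five deviations of library mean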;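 also: RGS4 expression induced by doxycycline in cells with stable M3 receptor; B-score is computed from the integrated fluorescence ratio over baseline after carbachol; higher B-score means a larger calcium signal and so more RGS4 inhibition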
Target sequence (P49798 whole entry, looked up): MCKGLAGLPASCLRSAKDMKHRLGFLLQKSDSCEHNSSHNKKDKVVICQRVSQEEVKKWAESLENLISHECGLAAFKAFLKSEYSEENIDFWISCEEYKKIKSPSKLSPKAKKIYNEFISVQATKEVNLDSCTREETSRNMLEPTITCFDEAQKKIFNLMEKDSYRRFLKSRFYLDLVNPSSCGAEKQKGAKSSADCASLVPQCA
MrgX1 PAM: allosterically activates human MrgX1 receptor signaling; B-score at 10 µM; 0.63% of 310,000 active; Q96LB2; MrgX1-HEK293, Fluo-4 calcium flux, FDSS; hits give high values; AID 588675;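 active = plate-corrected calcium response at least 3 library SD above typical, normal starting fluorescence, not activating the receptor alone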;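 also: compound read alongside a low EC10 to EC30 dose of BAM8-22 agonist; peak minus trough fluorescence over baseline measured at the second addition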
PHOSPHO1 inh: inhibitors of human PHOSPHO1 phosphatase. Q8TCT1. recombinant PHOSPHO1, absorbance phosphatase assay. inhibition, % at 13.3 µM. 1.1% of 290,000 active; in the data active = inhibition above about 60%
Target sequence (Q8TCT1 whole entry, looked up): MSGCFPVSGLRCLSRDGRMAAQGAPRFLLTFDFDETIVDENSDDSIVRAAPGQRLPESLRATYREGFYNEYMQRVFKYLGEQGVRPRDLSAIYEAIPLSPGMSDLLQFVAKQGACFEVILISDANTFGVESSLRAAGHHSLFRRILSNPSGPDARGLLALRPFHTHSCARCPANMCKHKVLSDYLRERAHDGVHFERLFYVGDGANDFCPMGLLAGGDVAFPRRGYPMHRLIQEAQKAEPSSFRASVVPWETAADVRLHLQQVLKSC
MrgX1 antagonist: antagonists of human MrgX1 receptor. Q96LB2. MRGX1-HEK293 calcium flux, Fluo-4, BAM8-22 antagonism; hits give low values. B-score at 10 µM. 1.3% of 310,000 active;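 active = calcium-response B-score plate-corrected more than 3 library SD below zero, starting fluorescence within 5 deviations, no agonist response on first addition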;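 also: peak minus trough fluorescence over baseline after final BAM8-22 challenge near maximal dose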
MrgX1 ag: activates human MrgX1 receptor signaling; Q96LB2; 0.44% of 310,000 active; B-score at 10 µM; AID 588627; MrgX1-HEK293 cells, Fluo-4 calcium fluorescence, agonist mode; hits give high values;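 active = calcium response B-score plate-corrected fluorescence ratio at least 3 library SD, with starting fluorescence B-score inside 5 SD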
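Material: MrgX1-expressing HEK293 cells / Dosing: compound as first of three additions / Incubation: overnight seeding, then 1 h dark dye loading / Signal: Fluo-4 NW calcium fluorescence / Evaluation: B-scored fluorescence response ratio / Benchmarks: positive and negative control wells on each plate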
RGS4 pot: potentiators or activators of RGS4; HEK293 M3R/inducible RGS4, carbachol calcium flux Fluo4; hits give low values; B-score at 10 µM; 0.92% of 310,000 active;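 active = B-score of the integrated calcium signal more than 4 SD below the library mean, with starting fluorescence not abnormally high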;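 also: negative B-score means reduced calcium response which marks RGS4 activation or potentiation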
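Assay system: Inducible-RGS4 HEK293 cells carrying M3 receptor | Schedule: Compound preincubation 20 min at room temperature before agonist | Signal: Kinetic calcium fluorescence imaging with Fluo4-AM dye, 2 µM | Read-out basis: B score from integrated fluorescence ratio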
MrgX1 ant reconf: reconfirmed antagonist of human MrgX1 receptor signaling | shares compounds with MrgX1 antagonist | MrgX1-HEK293, BAM8-22 calcium flux, Fluo-4; hits give low values | remaining BAM8-22 calcium response % of control (hits give low values), % at 10 µM | 19% of 2,300 active | AID 602420;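 active = remaining agonist calcium response no higher than 100% minus 3 SD of agonist-only control wells, with starting fluorescence near control levels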;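 also: agonist BAM8-22 given at a near maximal EC90 to ECmax level; peak minus minimum fluorescence divided by baseline after agonist addition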
HEK293 Ca flux: counter-screen for MrgX1 antagonists: effect in parental HEK293 cells; shares compounds with MrgX1 antagonist; fluorescence ratio F(max-min)/F0 at 10 µM; 2% of 4,000 active; Fluo-4 calcium fluorescence, FDSS;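 active = duplicate-averaged calcium fluorescence ratio at least three times the standard deviation of buffer wells, a nonspecific response in parental cells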
HEK293 Ca counter: counter-screen for MrgX1 allosteric activators: effect in parental HEK293 cells. AID 624114. parental HEK293 calcium flux, Fluo-4 fluorescence ratio; hits give high values. fluorescence ratio F(max-min)/F0 at 10 µM. 0.4% of 4,000 active. shares compounds with MrgX1 antagonist;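 active = calcium fluorescence ratio, averaged over duplicates, at least 3 SD of the buffer-well ratio, meaning a nonspecific response in receptor-free cells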;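 also: untransfected parental HEK293 lacking MrgX1 used as counterscreen for MrgX1 allosteric activators; fluorescence change taken during the second addition on a kinetic imager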
HEK293 Ca cntr2: activity in parental HEK293 cells lacking MrgX1 receptor | shares compounds with MrgX1 antagonist | fluorescence ratio F(max-min)/F0 at 10 µM | Fluo-4 calcium fluorescence (FDSS); hits give high values | 8.7% of 4,000 active;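 active = calcium fluorescence ratio at least three times the spread of buffer wells, meaning a non-specific response in parental cells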
Starred values were filed as active, the others as inactive; i = inactive; nt = not tested or not shown.

SMILES	RGS4 inh	MrgX1 PAM	PHOSPHO1 inh	MrgX1 antagonist	MrgX1 ag	RGS4 pot	MrgX1 ant reconf	HEK293 Ca flux	HEK293 Ca counter	HEK293 Ca cntr2
CC(/C=C/c1ccc(N(C)C)cc1)=N\N=C(/N)SC1CC(=O)N(c2ccc(C(=O)O)cc2)C1=O (stereo not drawn)	i	i	-11	i	i	i	nt	nt	nt	nt
Cc1ccc(OCC(=O)NNC(=O)C2CCN(c3ncnc4sc(C)c(C)c34)CC2)cc1	i	i	nt	i	i	i	nt	nt	nt	nt
O=C(NCCc1ccccc1)C1CCN(S(=O)(=O)N2CCC3(CC2)OCCO3)CC1	i	i	18	-6*	i	i	i	i	i	i
O=C(CN(c1ccccn1)S(=O)(=O)c1ccc(F)cc1)Nc1ccccc1	i	i	28	-6*	i	i	i	i	i	i
Nn1c(SCC(=O)NC2CCCc3ccccc32)nnc1-c1ccc(Cl)cc1Cl (stereo not drawn)	nt	nt	-14	nt	nt	nt	nt	nt	nt	nt
Cc1cc(C(=O)COC(=O)c2ccc3c(c2)NC(=O)CS3)c(C)n1CC1CCCO1 (stereo not drawn)	i	i	-7	-5.9*	i	i	i	i	i	i
COc1ccc(C(C(=O)NC(C)(C)C)N(C(=O)CCC(=O)Nc2cc(C)on2)c2ccc(C)c(C)c2)cc1 (stereo not drawn)	i	i	35	i	i	i	nt	nt	nt	nt
COc1ccc(N/C=C/c2nc(SC)nnc2C)cc1	i	i	15	i	i	i	nt	nt	nt	nt
Cc1nnc(NC(=O)CSc2nnc(CCc3nc4ccccc4[nH]3)n2C)s1	i	i	11	-4.6*	i	i	i	i	i	i
CCOc1ccccc1NC(=O)CCC(=O)Nc1ccc2nc(N3CCN(C)CC3)cc(C)c2c1	i	i	10	-5.1*	i	i	i	i	i	i
CCOC(=O)c1ccc(NC(=S)N2CCSC2c2ccc(OC)cc2)cc1 (stereo not drawn)	i	i	-6	i	i	i	nt	nt	nt	nt
CCOCc1nnc(NC(=O)c2cc(OC)c(OC)cc2[N+](=O)[O-])s1	i	i	32	i	i	i	nt	nt	nt	nt
COc1cccc(-c2nnc(SCC(=O)Nc3ccc4c(c3)OCCO4)n2Cc2ccco2)c1	i	i	7	-6.4*	i	i	i	i	i	i
COc1ccc2oc(=N)c(C(=O)Nc3ccc(C)cc3)cc2c1	i	i	-3	i	i	i	nt	nt	nt	nt
CCC(CC)c1nnc(NC(=O)c2ccc(N3CCCC3=O)cc2)s1	i	i	17	-4.9*	i	i	i	i	i	i
COC1CCN(C(=O)CC2C(=O)NCCN2CC2CCCCC2)CC1 (stereo not drawn)	i	i	-7	-5.3*	i	i	i	i	i	i
O=C1S/C(=C\c2ccc(N3CCOCC3)o2)C(=O)N1Cc1ccc(F)cc1	nt	i	45	i	i	nt	nt	nt	nt	nt
Cc1cccn2c(=O)c3cc(C(=O)NC4CCCC4)c(=N)n(C4CCCCC4)c3nc12	i	i	10	i	i	i	nt	nt	nt	nt
Cc1ccc(C)c(NC(=O)Cn2nnc(-c3ccc(N4CCOCC4)cc3)n2)c1	i	i	25	i	i	i	nt	nt	nt	nt
COc1ccccc1CNC(=S)Nc1ccc2nc(N3CCN(C)CC3)cc(C)c2c1	i	i	-14	i	i	i	nt	nt	nt	nt
C=CCN1C(=O)c2cccc3c(Br)ccc(c23)C1=O	i	i	-23	-7.6*	i	i	i	i	i	i
CC(CNC(=O)c1ccc(NC2=NC3CS(=O)(=O)CC3S2)cc1)c1ccccc1 (stereo not drawn)	i	i	-4	-5.2*	i	i	i	i	i	i
Cc1ccc(S(=O)(=O)NC(=O)c2ccc(F)cc2)c(C)c1	i	i	38	i	i	i	nt	nt	nt	nt
CCC(C(=O)N1CCN(c2ncccn2)CC1)c1ccccc1 (stereo not drawn)	i	i	48	-4.6*	i	i	i	i	i	i
CCOC(=O)c1ccc(N=c2sc(C(=O)OC)cc(=O)n2CCCN2CCOCC2)cc1	i	i	15	i	i	i	nt	nt	nt	nt
SMILES	RGS4 inh	MrgX1 PAM	PHOSPHO1 inh	MrgX1 antagonist	MrgX1 ag	RGS4 pot	MrgX1 ant reconf	HEK293 Ca flux	HEK293 Ca counter	HEK293 Ca cntr2
COc1nc(Nc2ccccc2F)nc(OC)n1	i	i	14	-8.1*	i	i	i	i	i	i
CCC(=O)Nc1ccc(Br)cn1	i	i	21	-5.4*	i	i	i	i	i	i
CC1(C)CC2CC(C)(CN2CC(=O)C(C#N)c2ccccc2)C1 (stereo not drawn)	i	i	-4	-8.7*	i	i	i	i	i	i
O=C(COc1ccc(Br)cc1)Nc1ccc(C(=O)Nc2ccccc2C(=O)O)cc1	i	i	2	-7.1*	i	i	i	i	i	i
CN(/N=C/c1ccc(-c2ccc([N+](=O)[O-])cc2)o1)c1ccccc1	i	i	24	-11*	i	i	i	i	i	i
Cc1ccc(S(=O)(=O)n2nnc3ccccc32)c(C)c1C	i	i	15	-4.8*	i	i	i	i	i	i
Cc1cccc(NC(=O)C(=O)NCC2CCCN2S(=O)(=O)c2cccs2)c1C (stereo not drawn)	i	i	nt	-5.5*	i	i	i	i	i	i
COc1ccc(C(C)NS(=O)(=O)Cc2ccccc2)cc1 (stereo not drawn)	i	i	-21	i	i	i	nt	nt	nt	nt
Cc1ccc(C(=O)NCCC(=O)N2CCOCC2)cc1	i	i	23	i	i	i	nt	nt	nt	nt

High-throughput results deposited in PubChem BioAssay by several laboratories.
